Results published in ChEMBL document CHEMBL1137710, “Synthesis and in vitro antitumor activity of new quinoxaline derivatives” (2009).

Legend:
Type in all cases: functional
HL-60(TB) = assay: Growth inhibition of human HL-60(TB) cells after 48 hrs by sulforhodamine B assay; details: HL-60, 48 h
Procedure, shortened: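 Tested only on compounds active in a three-line prescreen, in the NCI 60-human-tumour-cell-line panel over a 5-log dose range. Values come from dose–response curves as log10 molar GI50, the concentration inhibiting 50% net cell growth. Log10 TGI (total growth inhibition) and log10 LC50 (50% net cell death) were derived too. Mean graph midpoints include insensitive lines at the highest concentration tested.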

K562 = assay: Growth inhibition of human K562 cells after 48 hrs by sulforhodamine B assay; details: K562, 48 h
Procedure, shortened: (§1)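 NCI 60-human-tumor-cell-line panel, with compounds tested over a 5-log dose range. Values are taken from dose-response curves as log10 molar concentrations: GI50 is 50% net growth inhibition, TGI is total growth inhibition, and LC50 is 50% net cell death.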

[1] = Growth inhibition of human […] cells after 48 hrs by sulforhodamine B assay; procedure, shortened: as §1
SR = assay: Growth inhibition of human SR cells after 48 hrs by sulforhodamine B assay
Procedure, shortened: (§2)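 Run in the NCI 60-human-tumour-cell-line panel, tested over a 5-log dose range. Dose–response curves gave three values per cell line, each as a log10 molar concentration: GI50 (50% inhibition of net cell growth), TGI (total inhibition of net growth) and LC50 (50% net cell death). The mean graph midpoint is the arithmetic mean over all lines, with insensitive lines entered at the highest concentration tested.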

A549 = assay: Growth inhibition of human A549 cells after 48 hrs by sulforhodamine B assay; details: A549, 48 h; procedure, shortened: as §1
EKVX = assay: Growth inhibition of human EKVX cells after 48 hrs by sulforhodamine B assay; procedure, shortened: as §1
HOP-92 = assay: Growth inhibition of human HOP92 cells after 48 hrs by sulforhodamine B assay; details: HOP-92, 48 h; procedure, shortened: as §1
NCI-H226 = assay: Growth inhibition of human NCI-H226 cells after 48 hrs by sulforhodamine B assay; details: NCI-H226, 48 h; procedure, shortened: as §1
NCI-H23 = assay: Growth inhibition of human NCI-H23 cells after 48 hrs by sulforhodamine B assay; details: NCI-H23, 48 h; procedure, shortened: as §1
HCT-116 = assay: Growth inhibition of human HCT116 cells after 48 hrs by sulforhodamine B assay; details: HCT-116, 48 h; procedure, shortened: as §1
HCT-15 = assay: Growth inhibition of human HCT15 cells after 48 hrs by sulforhodamine B assay; details: HCT-15, 48 h; procedure, shortened: as §1
HT-29 = assay: Growth inhibition of human HT-29 cells after 48 hrs by sulforhodamine B assay; details: HT-29, 48 h; procedure, shortened: as §1
SW-620 = assay: Growth inhibition of human SW620 cells after 48 hrs by sulforhodamine B assay; details: SW-620, 48 h; procedure, shortened: as §2
SF-539 = assay: Growth inhibition of human SF539 cells after 48 hrs by sulforhodamine B assay; details: SF-539, 48 h; procedure, shortened: as §1
SNB-75 = assay: Growth inhibition of human SNB75 cells after 48 hrs by sulforhodamine B assay; details: SNB-75, 48 h; procedure, shortened: as §2
LOX IMVI = assay: Growth inhibition of human LOXIMVI cells after 48 hrs by sulforhodamine B assay; procedure, shortened: as §1
M14 = assay: Growth inhibition of human M14 cells after 48 hrs by sulforhodamine B assay; details: M14, 48 h; procedure, shortened: as §1
SK-MEL-2 = assay: Growth inhibition of human SK-MEL-2 cells after 48 hrs by sulforhodamine B assay; details: SK-MEL-2, 48 h; procedure, shortened: as §1
SK-MEL-28 = assay: Growth inhibition of human SK-MEL-28 cells after 48 hrs by sulforhodamine B assay; details: SK-MEL-28, 48 h; procedure, shortened: as §1
UACC-62 = assay: Growth inhibition of human UACC62 cells after 48 hrs by sulforhodamine B assay; details: UACC-62, 48 h; procedure, shortened: as §2
ACHN = assay: Growth inhibition of human ACHN cells after 48 hrs by sulforhodamine B assay
RXF 393 = assay: Growth inhibition of human RXF393 cells after 48 hrs by sulforhodamine B assay; details: RXF 393, 48 h; procedure, shortened: as §1
DU-145 = assay: Growth inhibition of human DU145 cells after 48 hrs by sulforhodamine B assay; details: DU-145, 48 h; procedure, shortened: as §1
NCI/ADR-RES = assay: Growth inhibition of human NCI/ADR-RES cells after 48 hrs by sulforhodamine B assay; procedure, shortened: as §1
BT-549 = assay: Growth inhibition of human BT549 cells after 48 hrs by sulforhodamine B assay; details: BT-549, 48 h; procedure, shortened: as §1
[2] = read-out: pLC50 (the source's name) (converted)

Compound Nc1cc(N)c2nc(-c3ccccc3)c(Oc3ccc(F)cc3)nc2c1 has a GI50 (HL-60(TB)) of 18.6 µM, an LC50 (HL-60(TB)) of over 100 µM and a TGI (HL-60(TB); read-out: pTGI (converted)) of 64.6 µM. For the same compound, the GI50 (K562) was 11 µM, the LC50 (K562) was over 100 µM and the TGI (K562; read-out: pTGI (converted)) was over 100 µM. The GI50 [1] was 12.3 µM, the LC50 [1] was over 100 µM and the TGI ([1]; read-out: pTGI (converted)) was 46.8 µM. It also gave a GI50 (SR) of 8.13 µM, an LC50 (concentration giving 50% net cell death) (SR) of over 100 µM and a TGI (SR; read-out: pTGI (converted)) of over 100 µM. For the same compound, the GI50 (A549) was 24 µM, the LC50 (A549) was 89.1 µM and the TGI (A549; read-out: pTGI (converted)) was 46.8 µM. The GI50 (EKVX) was 14.8 µM, the LC50 (50% net cell kill) (EKVX) was 77.6 µM and the TGI (EKVX; read-out: pTGI (converted)) was 33.9 µM. The GI50 (HOP-92) was 12.3 µM, the LC50 (50% net cell death) (HOP-92) was 72.4 µM and the TGI (HOP-92; read-out: pTGI (converted)) was 29.5 µM. It also gave a GI50 (NCI-H226) of 20.4 µM, an LC50 (NCI-H226) of over 100 µM and a TGI (NCI-H226; read-out: pTGI (converted)) of 49 µM. For the same compound, the GI50 (NCI-H23) was 20.9 µM, the LC50 (50% net cell kill concentration) (NCI-H23) was 77.6 µM and the TGI (NCI-H23; read-out: pTGI (converted)) was 39.8 µM. It also gave a GI50 (HCT-116) of 14.8 µM, an LC50 (concentration causing 50% net cell death) (HCT-116) of over 100 µM and a TGI (HCT-116; read-out: pTGI (converted)) of 81.3 µM. It also gave a GI50 (HCT-15) of 36.3 µM, an LC50 (HCT-15) of over 100 µM and a TGI (HCT-15; read-out: pTGI (converted)) of over 100 µM. The GI50 (HT-29) was 22.9 µM, the LC50 (HT-29) was over 100 µM and the TGI (HT-29; read-out: pTGI (converted)) was 51.3 µM. For the same compound, the GI50 (SW-620) was 19.5 µM, the CC50 (SW-620; [2]) was over 100 µM and the TGI (SW-620; read-out: pTGI (converted)) was 50.1 µM. The GI50 (SF-539) was 18.2 µM, the LC50 (SF-539) was 70.8 µM and the TGI (SF-539; read-out: pTGI (converted)) was 35.5 µM. It also gave a GI50 (SNB-75) of 23.4 µM, an LC50 (SNB-75) of over 100 µM and a TGI (SNB-75; read-out: pTGI (converted)) of 49 µM. The GI50 (LOX IMVI) was 43.7 µM, the LC50 (LOX IMVI) was over 100 µM and the TGI (LOX IMVI; read-out: pTGI (converted)) was over 100 µM. It also gave a GI50 (M14) of 17 µM, a CC50 (M14; [2]) of over 100 µM and a TGI (M14; read-out: pTGI (converted)) of 44.7 µM. For the same compound, the GI50 (SK-MEL-2) was 42.7 µM, the CC50 (SK-MEL-2; [2]) was over 100 µM and the TGI (SK-MEL-2; read-out: pTGI (converted)) was over 100 µM. The GI50 (SK-MEL-28) was 19.5 µM, the CC50 (SK-MEL-28; [2]) was over 100 µM and the TGI (SK-MEL-28; read-out: pTGI (converted)) was 46.8 µM. For the same compound, the GI50 (UACC-62) was 15.8 µM, the CC50 (UACC-62; [2]) was 69.2 µM and the TGI (UACC-62; read-out: pTGI (converted)) was 33.1 µM. The GI50 (ACHN) was 13.8 µM, the CC50 (ACHN; [2]) was 81.3 µM and the TGI (ACHN; read-out: pTGI (converted)) was 33.1 µM. The GI50 (RXF 393) was 19.1 µM, the CC50 (RXF 393; [2]) was over 100 µM and the TGI (RXF 393; read-out: pTGI (converted)) was over 100 µM. For the same compound, the GI50 (DU-145) was 0.46 µM, the CC50 (DU-145; [2]) was over 100 µM and the TGI (DU-145; read-out: pTGI (converted)) was 87.1 µM. It also gave a GI50 (NCI/ADR-RES) of 18.2 µM, a CC50 (NCI/ADR-RES; [2]) of 70.8 µM and a TGI (NCI/ADR-RES; read-out: pTGI (converted)) of 36.3 µM. The GI50 (BT-549) was 15.1 µM, the CC50 (BT-549; [2]) was 81.3 µM and the TGI (BT-549; read-out: pTGI (converted)) was 34.7 µM.
